Series [1] deals with Xanthine dehydrogenase/oxidase (Bos taurus, UniProt P80457). The experiment in a line: Inhibition of bovine xanthine oxidase assessed as reduction in uric acid formation using xanthine as substrate incubated for 3 mins by microplate assay.
Series [2] is described as follows: Toxicity in ICR mouse model of xanthine/potassium oxonate-induced hyperuricemia assessed as creatinine level at 5 mg/kg, ig qd treated subsequently for 7 days relative to control. The class given is organism-based. To be noted: in vivo, po, 168 h, time 7 day. The procedure, abridged: (§1)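 Long-term model in ICR mice: potassium oxonate 250 mg/kg s.c. plus hypoxanthine 150 mg/kg i.p. at 9:00 AM, once daily for 7 days. Compound dosed intragastrically at 5 mg/kg (0.5% CMC-Na suspension) at 10:00 AM for 7 days. Serum obtained by centrifugation at 4000 r/min for 10 min and stored at −80 °C. Uric acid, creatinine and urea nitrogen measured with diagnostic kits; n = 8.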

Series [3] has as its system Mus musculus. Briefly: Hypouricemic activity in ICR mouse model of xanthine/potassium oxonate-induced long term hyperuricemia assessed as decrease in serum uric acid level at 5 mg/kg, ig qd treated subsequently for 7 days relative to control. Format: functional, organism-based. To be noted: time 7.0 day. The procedure, abridged:
as §1

A short description of series [4]: Toxicity in ICR mouse model of xanthine/potassium oxonate-induced hyperuricemia assessed as urea nitrogen level at 5 mg/kg, ig qd treated subsequently for 7 days relative to control. The class given is organism-based. To be noted: in vivo, po, 168 h, time 7 day. The gist of the method: as §1
In series [5] the test system is Mus musculus. Briefly: Hypouricemic activity in ICR mouse model of xanthine/potassium oxonate-induced acute hyperuricemia assessed as decrease in serum uric acid level at 5 mg/kg, ig measured after 4 hrs relative to control. Format: functional, organism-based. The gist of the method:
(§2)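 ICR mice (18–22 g), acclimatized ≥1 week. Acute hyperuricemia induced by potassium oxonate 250 mg/kg s.c. plus hypoxanthine 400 mg/kg i.p., both in saline. Baseline tail blood taken at 1 h, then compound given intragastrically at 5 mg/kg as a suspension in 0.5% CMC-Na; model group received vehicle. […] Mean ± S.D.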

In series [6] the test system is Mus musculus. Briefly: Hypouricemic activity in ICR mouse model of xanthine/potassium oxonate-induced acute hyperuricemia assessed as decrease in serum uric acid level at 5 mg/kg, ig relative to control. To be noted: TDE = time-dependent effect. The class given is functional, organism-based. The procedure, abridged:
as §2

Activity calls are given as the source filed them. The rule behind the calls is not given here.

Xanthine dehydrogenase/oxidase, sequence (P80457 whole entry): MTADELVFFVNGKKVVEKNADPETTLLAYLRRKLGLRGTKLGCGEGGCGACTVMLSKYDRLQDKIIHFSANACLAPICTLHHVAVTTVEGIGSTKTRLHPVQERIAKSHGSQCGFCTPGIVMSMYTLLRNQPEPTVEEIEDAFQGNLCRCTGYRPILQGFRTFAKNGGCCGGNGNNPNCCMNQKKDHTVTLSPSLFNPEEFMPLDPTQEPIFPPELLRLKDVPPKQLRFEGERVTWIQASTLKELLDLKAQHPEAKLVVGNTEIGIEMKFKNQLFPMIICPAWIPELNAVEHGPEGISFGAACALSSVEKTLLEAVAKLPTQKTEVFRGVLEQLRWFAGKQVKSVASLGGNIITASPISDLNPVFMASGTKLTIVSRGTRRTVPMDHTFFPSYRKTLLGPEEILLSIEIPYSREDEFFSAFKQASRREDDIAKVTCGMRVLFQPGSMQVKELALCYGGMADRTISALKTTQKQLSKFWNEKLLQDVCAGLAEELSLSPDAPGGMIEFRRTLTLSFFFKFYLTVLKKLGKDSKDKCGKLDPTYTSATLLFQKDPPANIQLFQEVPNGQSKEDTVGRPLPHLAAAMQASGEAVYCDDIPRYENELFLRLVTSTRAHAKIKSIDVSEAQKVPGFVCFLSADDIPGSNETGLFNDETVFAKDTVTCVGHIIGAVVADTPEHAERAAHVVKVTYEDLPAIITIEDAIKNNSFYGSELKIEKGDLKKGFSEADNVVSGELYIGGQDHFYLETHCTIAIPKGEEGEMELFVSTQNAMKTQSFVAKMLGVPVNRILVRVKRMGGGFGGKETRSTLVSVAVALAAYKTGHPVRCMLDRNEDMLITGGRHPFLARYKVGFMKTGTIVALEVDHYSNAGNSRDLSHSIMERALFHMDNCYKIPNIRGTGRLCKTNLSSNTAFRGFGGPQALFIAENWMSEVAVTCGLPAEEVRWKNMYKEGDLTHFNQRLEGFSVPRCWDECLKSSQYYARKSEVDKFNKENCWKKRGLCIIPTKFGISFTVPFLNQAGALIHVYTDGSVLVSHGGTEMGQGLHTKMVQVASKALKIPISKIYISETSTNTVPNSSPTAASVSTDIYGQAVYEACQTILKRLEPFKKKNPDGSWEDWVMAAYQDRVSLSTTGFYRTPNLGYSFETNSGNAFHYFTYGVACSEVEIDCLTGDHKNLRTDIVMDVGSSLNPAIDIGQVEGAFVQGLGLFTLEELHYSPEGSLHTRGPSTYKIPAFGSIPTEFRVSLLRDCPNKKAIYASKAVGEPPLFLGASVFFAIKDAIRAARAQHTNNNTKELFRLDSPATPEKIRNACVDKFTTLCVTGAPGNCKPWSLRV

Turning to `CCOc1ccc(-c2c[nH]c(C(=O)O)n2)cc1C#N`, the IC50 in series [1] turned out to be 948 nM. For `CC(C)COc1ccc(-n2cnc(C(=O)O)c2)cc1C#N`, the IC50 in series [1] was 94.5 nM. On to `CCOc1ccc(-n2cnc(C(=O)O)c2)cc1C#N`, for which the IC50 in series [1] is 226 nM.

Turning to `N#Cc1cc(-n2cnc(C(=O)O)c2)ccc1N1CCCCC1`, the IC50 in series [1] was 55.6 nM. For the compound `CC1CCN(c2ccc(-n3cnc(C(=O)O)c3)cc2C#N)CC1`, the IC50 in series [1] came out at 30.5 nM. As to `COc1ccc(-c2ccc(-n3cnc(C(=O)O)c3)cc2C#N)cc1`, the IC50 in series [1] is 34.5 nM. Consider `N#Cc1cc(-n2cnc(C(=O)O)c2)ccc1N1CCCCCCC1`, for which the Activity result in series [2] is “Toxic”; in series [4] it was “Toxic”; in series [6] it was “Tde”. In addition, the outcome in series [3] and in series [5] was Active. In series [1], the IC50 came to 8 nM. For the compound `CCC(CC)COc1ccc(-n2cnc(C(=O)O)c2)cc1C#N`, in series [1], the IC50 is 29.8 nM.

On to `CC(C)COc1ccc(-c2c[nH]c(C(=O)O)n2)cc1C#N`, for which the IC50 in series [1] was 510 nM. For `CC(C)(C)c1ccc(-c2ccc(-n3cnc(C(=O)O)c3)cc2C#N)cc1`, the Activity entry in series [2] was “Toxic”; in series [4] it was “Toxic”; in series [6], “Tde”. Moreover, the result in series [3] and in series [5] was Active. In addition, in series [1], the IC50 worked out at 7.2 nM. As for `CC(C)Oc1ccc(-n2cnc(C(=O)O)c2)cc1C#N`, the concentration for half-maximal inhibition (IC50) in series [1] is 198 nM.

As to `CCC(CC)Oc1ccc(-n2cnc(C(=O)O)c2)cc1C#N`, in series [1], the IC50 was 40.6 nM. As to `N#Cc1cc(-n2cnc(C(=O)O)c2)ccc1OC1CCCCC1`, in series [1], the IC50 turned out to be 47.4 nM. The same measure, in the same setting: next, `CC(C)Oc1ccc(-c2c[nH]c(C(=O)O)n2)cc1C#N`: 750 nM. With `CC(C)(C)COc1ccc(-n2cnc(C(=O)O)c2)cc1C#N`, the IC50 in series [1] is 67.9 nM.

For `CC(C)CN(C)c1ccc(-n2cnc(C(=O)O)c2)cc1C#N`, the IC50 in series [1] was 27.1 nM. As to `COc1cccc(-c2ccc(-n3cnc(C(=O)O)c3)cc2C#N)c1`, the IC50 in series [1] was found to be 74.4 nM. Regarding `N#Cc1cc(-c2c[nH]c(C(=O)O)n2)ccc1OC1CCCC1`, the IC50 in series [1] is 387 nM. On the same count and under the same terms, as for `CCC(C)Oc1ccc(-n2cnc(C(=O)O)c2)cc1C#N` (configuration not stated), the figure is 73.9 nM; as for `CC(C)COc1ccc(-c2cn(C)c(C(=O)O)n2)cc1C#N`, 2160 nM; as for `N#Cc1cc(-n2cnc(C(=O)O)c2)ccc1N1CCCC1`, 34.1 nM.

Take `N#Cc1cc(-n2cnc(C(=O)O)c2)ccc1OC1CCCC1`: the IC50 in series [1] worked out at 63 nM.

Usually IC50 stands for the concentration that inhibits the measured activity by half.

The values above are taken from ChEMBL document CHEMBL4680125, “Synthesis and bioevaluation of 1-phenylimidazole-4-carboxylic acid derivatives as novel xanthine oxidoreductase inhibitors” (Eur J Med Chem, 2020).
